This note sets out measurements from ChEMBL document CHEMBL4513216, “Probing the Open Global Health Chemical Diversity Library for Multistage-Active Starting Points for Next-Generation Antimalarials” (ACS Infect Dis, 2020).

The nature of the data set: Toxicity liver stage against HepG2, at 10uM. It counts as cell-based. The note with it: human, HepG2-A16-CD81EGFP cells; read-out: INHIBITION
Set-up: test concentration 10 uM, cell line HepG2-A16-CD81EGFP. The method, boiled down:
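Uninfected HepG2-A16-CD81EGFP cells, 3 × 10^3 per well, 1536-well, plated on prespotted compound at 10 μM final, parasite-free screening media added to match infected plates; puromycin 10 μM positive, DMSO 0.5% negative; run in parallel with 48 h PbLuc assay at 37 °C, 5% CO2; viability by CellTiter-Glo luminescence, normalized to controls.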
Regarding `Cc1ccc(NC(=O)Cn2ccc3c(=O)n(C)ccc32)cc1F`, the cytotoxicity at 10 µM was -2.74%. With `O=C(O)CCNC(=O)N1CCc2c([nH]c3ccc(Cl)cc23)C1`, the cytotoxicity at 10 µM was determined as 11.9%.

With `O=c1nc(SCc2cccnc2)c2c(n1CCO)CCCC2`, the cytotoxicity at 10 µM is 8.97%. Regarding `COC(C)(CNS(=O)(=O)c1cccnc1)c1ccccc1F` (configuration not stated), the cytotoxicity at 10 µM was -0.403%.

Turning to `CCS(=O)(=O)N1Cc2c(Cn3cccc3)nn(C(C)C)c2C1`, the cytotoxicity at 10 µM turned out to be 13.6%.

`CCOCC1CC2(CCN(C(=O)C3CCSCC3)CC2)CO1` (configuration not stated): the cytotoxicity at 10 µM is 2.5%. In the case of `OCCN1CCOC2(CCCN(c3ncccn3)C2)C1` (configuration not stated), the cytotoxicity at 10 µM was found to be 9.55%. Consider `COCC(=O)N1C[C@@H]2COC[C@]2(COC)C1`, for which the cytotoxicity at 10 µM is 5.44%.

Take `CCOC[C@H]1CC[C@H]2[C@H](CCN2S(=O)(=O)Cc2ccccc2)O1`: the cytotoxicity at 10 µM was found to be 8.61%. With `CC(C)CCN1N=C(C(=O)N2CCCCCC2)S(=O)(=O)c2ccccc21`, the cytotoxicity at 10 µM worked out at 11.8%.

Turning to `CCOc1cccc(CNc2ccccc2C(F)(F)F)c1O`, the cytotoxicity at 10 µM is -4.17%. The result for `COc1ccccc1OCC(=O)NCC(O)(c1ccccc1)C1CC1` (configuration not stated) reads -16.1%; that for `CC(C)(C)C(=O)NCCn1ccc(-c2ccncc2)n1`, -26.7%. The value for `Cc1noc(C2CCC3(CCN(C(=O)c4c(C)noc4C)CC3)O2)n1` (configuration not stated) was -10.6%; that for `O=C1CCCN1Cc1ncn2c1CN(C(=O)c1cccc(F)c1)CCC2` was -12.1%; that for `Cc1nn(Cc2ccc(C(=O)NCCCN3CCOCC3)o2)c(C)c1Cl` was -5.47%. Take `CCCn1c(N2CCCC(C)C2)nc2c(C)nn(C)c2c1=O` (configuration not stated): the cytotoxicity at 10 µM was determined as 13.4%.

`COc1c(C)cnc(CNCC(C)C)c1C`: the cytotoxicity at 10 µM is -0.135%. As to `Cc1noc(C)c1CC(=O)N[C@@H]1CC[C@@H](Oc2ccccc2)[C@@H]1O`, the cytotoxicity at 10 µM was 2.04%. The result for `Cc1ccccc1CC(=O)NCc1cnc(CC2CCN(C)CC2)cn1` reads -1.25%; that for `OCc1cc(C2CCCN2c2ncccn2)n[nH]1` (configuration not stated), 8.32%.

As to `CNC(=O)C1(Cc2cc(C(C)C)no2)CCN(Cc2ccccn2)C1` (configuration not stated), the cytotoxicity at 10 µM is 6.24%. `O=C(CCS(=O)(=O)C1CCCC1)N1CCC(O)(C(F)(F)F)C1` (configuration not stated): the cytotoxicity at 10 µM was 18.9%. Turning to `O=C(CNC(=O)Nc1c(F)cccc1Oc1ccccc1)NC1CC1`, the cytotoxicity at 10 µM was found to be 6.45%. On to `CC(=O)N1CCC(C(=O)NCCc2c[nH]c3cc(C)ccc23)CC1`, for which the cytotoxicity at 10 µM came out at 18.1%. The result for `Cc1ncc2c(n1)CN(Cc1nc(-c3ccco3)oc1C)CC2` reads 2.2%; that for `OCCC1(NCc2ccc(-n3cccn3)cc2)CCOCC1`, -146%. As for `O=C(NCC1CCOC1)c1cc(-c2ccc(Cl)cc2)n[nH]1` (configuration not stated), the cytotoxicity at 10 µM is -14%. The result for `COC(=O)C(CNC(=O)Nc1cn[nH]c1)Cc1cccc(C)c1` (configuration not stated) reads 1.37%; that for `Cc1ccc(N(CCC#N)C(=O)CCc2cccnc2)cc1C`, -7.68%; that for `CN(CCC#N)C(=O)Cn1cnc2c(Br)cccc2c1=O`, -1.6%. For `Cc1noc(CCCNC(=O)CNC(=O)c2cc3ccccc3[nH]2)n1`, the cytotoxicity at 10 µM came to 4.81%. Take `c1cc(CCN2CCC(c3n[nH]c(C4CC4)n3)CC2)ccn1`: the cytotoxicity at 10 µM was 3.39%. Take `Cc1nc(CCNc2ccc(-c3nc(C)c(C)c(=O)[nH]3)cn2)cs1`: the cytotoxicity at 10 µM was found to be 2.07%. In the case of `COc1cc(Nc2c(C#N)c(=O)n(C)c(=O)n2C)cc(OC)c1`, the cytotoxicity at 10 µM is -3.65%.

With `COc1ncccc1NC(=O)NCC1CC1`, the cytotoxicity at 10 µM was -2.45%. In the case of `COc1cccc(NC(=O)Cc2c(C)nc3c(c2C)c(=O)[nH]n3C)c1`, the cytotoxicity at 10 µM was 5.05%. The value for `CCS(=O)(=O)c1ccc(N2CCC(N)CC2)cc1` was -6.44%; that for `O=C(O)c1ccc(S(=O)(=O)Nc2c(F)cccc2-n2cccn2)cc1` was -8.8%; that for `Cc1cc(CC(=O)NC(C)c2ccc(OCC3CC3)c(F)c2)n[nH]1` (configuration not stated) was 4.75%. For the compound `CCOC(=O)C(C)Nc1cccc(COCc2ccco2)c1` (configuration not stated), the cytotoxicity at 10 µM was 2.1%. `CCOc1cccc(COC(=O)c2ccc(F)cn2)n1`: the cytotoxicity at 10 µM was found to be 0.296%. On to `CC(c1nc(C2CC2)no1)N(C)Cc1ccc2c(c1)OCCO2` (configuration not stated), for which the cytotoxicity at 10 µM came to 0.611%. As to `COC(=O)NCCCC(=O)NCC1(c2cccc(Cl)c2)CC1`, the cytotoxicity at 10 µM turned out to be 1.42%. On to `CC(NCc1cnc(C2CCC2)s1)c1ccccc1-n1cccn1` (configuration not stated), for which the cytotoxicity at 10 µM was determined as 0.33%. Regarding `CN(C)C(=O)CN1CCN(C(=O)C2CSc3ccccc3O2)CC1` (configuration not stated), the cytotoxicity at 10 µM was found to be 1.84%. For the compound `CN(C)c1ccc(C(=O)NCc2ccc(N3CCOCC3)cc2)cn1`, the cytotoxicity at 10 µM stood at 6.03%. In the case of `CC(c1ccc(Br)cc1)N1CCCN(C(N)=O)CC1` (configuration not stated), the cytotoxicity at 10 µM amounted to 2.1%.

`O=C1COc2cccc(OCc3ccccn3)c2N1`: the cytotoxicity at 10 µM was found to be 2.2%. The result for `O=S(=O)(NCCc1c[nH]c2cc(F)ccc12)C1CCOC1` (configuration not stated) reads 8.57%; that for `CCCn1nc(-c2nc(Cc3ccc(OC)cc3)no2)ccc1=O`, 0.0197%; that for `Cc1cc(F)ccc1S(=O)(=O)N1CCN(C)Cc2ccccc21`, 4.06%. Consider `O=C(CN1CCCNC1=O)Nc1ccccc1C(=O)C1CCCC1`, for which the cytotoxicity at 10 µM was determined as 9.83%. `O=C(CCn1ccccc1=O)Nc1ccc(F)c(Cl)c1`: the cytotoxicity at 10 µM was determined as 13.1%. `CCCSCC(=O)Nc1ncn(CC(=O)NCc2ccccc2)n1`: the cytotoxicity at 10 µM amounted to 19.2%.

Consider `Cc1cc(NC(=O)Cn2cc(C#N)c(=O)c3cc(Br)ccc32)no1`, for which the cytotoxicity at 10 µM stood at 16.5%.

In the case of `CC1CN(C)c2ccccc2CN1C(=O)c1ccc[nH]1` (configuration not stated), the cytotoxicity at 10 µM is -28.4%. The result for `Cc1cc(CN2CCC(C3CCN(CCc4ccccc4)C3)CC2)[nH]n1` (configuration not stated) reads 7.19%. With `Cc1ccc2c(c1)c(CNC(C)Cn1ccnc1)nn2C` (configuration not stated), the cytotoxicity at 10 µM was -6.14%.

For the compound `COCCC1(CO)CCCN(Cc2ccc(C(F)(F)F)cc2)C1` (configuration not stated), the cytotoxicity at 10 µM is -153%. As for `c1ccc(Cc2noc(CCNC3CCOC4(CCOCC4)C3)n2)cc1` (configuration not stated), the cytotoxicity at 10 µM was -0.872%. For `CS(=O)(=O)c1ncc(CN2CCN3CCCC3C2)n1CC1CCCCC1` (configuration not stated), the cytotoxicity at 10 µM was -4.9%. Take `CSc1ccc2cc(CN(C)CCCN(C)C)c(=O)[nH]c2c1`: the cytotoxicity at 10 µM is -2.72%.

Consider `CS(=O)(=O)NCC(=O)NCc1cccnc1-n1cnc2ccccc21`, for which the cytotoxicity at 10 µM was 0.324%. On to `CN1CCN(C[C@@H]2CN(C(=O)CCc3cn[nH]c3)C[C@@H]2CO)CC1`, for which the cytotoxicity at 10 µM was -0.973%. As for `Cc1nc(N)sc1C(=O)N[C@H]1CN(CCO)C[C@@H]1C1CC1`, the cytotoxicity at 10 µM came to 1.81%.

With `COc1c(F)ccc(C(=O)N2CC[C@H](CO)[C@@H](O)C2)c1F`, the cytotoxicity at 10 µM was -3.85%.

In the case of `Cc1cc2n(n1)CCN(c1nc(N)nc3c1CCNCC3)C2`, the cytotoxicity at 10 µM turned out to be 7.04%.

In the case of `O=C(Cc1cc2c(cc1Cl)OCCO2)N1CC[C@H](CO)[C@H](O)C1`, the cytotoxicity at 10 µM was found to be 7.96%. Turning to `O=C(NCC(F)(F)F)c1coc(COc2cccc(F)c2)n1`, the cytotoxicity at 10 µM is -148%. With `CCc1nc2c(c(NCc3cc(-c4cccnc4)no3)n1)CCNCC2`, the cytotoxicity at 10 µM was 0.811%. Consider `CNc1nc(N2CCN(C3CCCCC3)C(CCO)C2)nc2c1CCC2` (configuration not stated), for which the cytotoxicity at 10 µM was -6.86%. `OC[C@H]1CN(Cc2c(Cl)cccc2Cl)C[C@H]1CN1CCCCC1`: the cytotoxicity at 10 µM is -140%.

Take `CN(CCO)Cc1nnc(C2CCN(C(=O)c3cc[nH]c3)CC2)n1C`: the cytotoxicity at 10 µM is 1.37%.

As to `Cc1ncsc1CN(Cc1ccccc1)Cc1ccncc1`, the cytotoxicity at 10 µM was -4.45%.

Turning to `CCN(Cc1cc(F)ccc1Cl)C1CCS(=O)(=O)C1` (configuration not stated), the cytotoxicity at 10 µM turned out to be 5.29%. As to `CC(C)c1nccn1CCCNC(=O)c1ccc(-c2cncnc2)nc1`, the cytotoxicity at 10 µM came to 16.1%. As for `COC(=O)c1cc(OCC2CCC2)cc(C(=O)N[C@@H]2CNCC[C@H]2O)c1`, the cytotoxicity at 10 µM was -12%.

As to `COc1ccc(C(=O)N2CCCC2c2noc(C(C)C)n2)nn1` (configuration not stated), the cytotoxicity at 10 µM was -4.01%. Take `Cn1ccnc1CN1CCN(CC(=O)NCc2ccccc2F)CC1`: the cytotoxicity at 10 µM is -22.1%. `CCC1c2ccsc2CCN1C(=O)NCc1cc(C)on1` (configuration not stated): the cytotoxicity at 10 µM was -10.2%. Take `O=C(CCc1ccccn1)N1CCCC(n2cncn2)C1` (configuration not stated): the cytotoxicity at 10 µM is -15.5%.

Turning to `O=C(c1cccc2cn[nH]c12)N1CCCC1c1noc(C2CC2)n1` (configuration not stated), the cytotoxicity at 10 µM is -16.8%.

With `Cc1nc(C2CCN(C(=O)c3cc(C4CC4)[nH]n3)CC2)no1`, the cytotoxicity at 10 µM was -6.44%. In the case of `Cn1c(C2CC2)nc2c1CCN(CCOc1cccc(F)c1)C2`, the cytotoxicity at 10 µM was -13.1%.

On to `Cn1c(C2CC2)nc2c1CCN(CC(=O)Nc1nccs1)C2`, for which the cytotoxicity at 10 µM is -9.83%. `CNC(=O)NC(=O)CCN1CCN(c2nccs2)CC1`: the cytotoxicity at 10 µM is -11.1%.

Turning to `CS(=O)(=O)CCNC(=O)c1ccc(-c2ccco2)[nH]c1=O`, the cytotoxicity at 10 µM is -22.8%.

Turning to `Cc1nn(C)c(C)c1C1CCCN1CC(=O)Nc1nccs1` (configuration not stated), the cytotoxicity at 10 µM was -21.6%. In the case of `CC(C)c1n[nH]c(C2CN(C(=O)c3cccc4cn[nH]c34)CCO2)n1` (configuration not stated), the cytotoxicity at 10 µM is -5.31%. Regarding `CC(C)N1CC(C(=O)NCCOc2ccc3c(c2)OCO3)CC1=O` (configuration not stated), the cytotoxicity at 10 µM is -6.51%. Take `O=C(NCCCn1ccnc1)N1CCN(c2cccs2)CC1`: the cytotoxicity at 10 µM is -2.53%.

For `CN(C)C(=O)COC1COC2(CCN(CC3CCOCC3)CC2)C1` (configuration not stated), the cytotoxicity at 10 µM was -113%. As to `CC1c2ncc(COCC3CCOCC3)n2CCN1Cc1cccnc1` (configuration not stated), the cytotoxicity at 10 µM came out at 5.95%. The value for `Cc1ccc(CN2CC[C@@H](N3CCOCC3)[C@@H]2Cc2cccnc2)o1` was 9.55%; that for `Cn1ccc(C(=O)NC2CCC23CCN(CC2CCOCC2)CC3)c1` (configuration not stated) was -149%; that for `Cc1noc(C)c1CN1C(=O)[C@@H]2CC[C@H]1CN(Cc1nccs1)C2` was -0.626%.
